# In ChEMBL document CHEMBL4017544 (J Med Chem, 2017):
# Active and inactive are the calls of the source. The rule behind the calls is not given here.
# Assays:
# [1] = system: Mus musculus; test: Renoprotective activity in db/db mouse assessed as reduction in fused podocytes at 1 to 2 mg/kg, ip administered trice per week for 12 consecutive weeks measured at 11 weeks post dose by TEM microscopic analysis; type: functional, organism-based
# How it was run: (§1)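 Male db/db mice (8 weeks old) were dosed i.p. three times weekly for 12 weeks in 5% Tween-80/0.9% saline, n = 6. Kidney tissue was fixed in 3% glutaraldehyde, cut into 80 nm ultrathin sections and examined by TEM. GBM thickness was measured at 30 random locations from three sections per kidney and averaged per mouse.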
# [2] = system: Mus musculus; test: Renoprotective activity in db/db mouse assessed as reduction in loss of foot processes at 1 to 2 mg/kg, ip administered trice per week for 12 consecutive weeks measured at 11 weeks post dose by TEM microscopic analysis; type: functional, organism-based; how it was run: as §1
# [3] = system: Mus musculus; test: Renoprotective activity in db/db mouse assessed as reduction in mesangial expansion at 1 to 2 mg/kg, ip administered trice per week for 12 consecutive weeks measured at 11 weeks post dose by TEM microscopic analysis; type: functional, organism-based; how it was run: as §1
# [4] = system: Mus musculus; test: Anti-diabetic nephropathic activity in db/db mouse assessed as reduction in urinary albumin at 0.65 mg/kg, ip administered trice per week for 12 consecutive weeks measured at 24 hrs post 11 week administration; type: functional, organism-based
# How it was run: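 Male db/db mice, 8 weeks old, randomized; ip vehicle (5% Tween-80 in 0.9% saline) or drug three times weekly for 12 weeks, n = 6 per group. After 11 weeks, 24 h urine collected for volume, albumin and creatinine, with UACR calculated; blood then sampled for plasma BUN and uric acid. Mean ± SD, one-way ANOVA with Tukey test.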
# [5] = target: Kelch-like ECH-associated protein 1 (Homo sapiens) (UniProt Q14145); test: Inhibition of Keap1/Nrf2 (unknown origin) interaction transfected in HEK293 cells assessed as increase in cytosolic NQO1 levels at 200 to 1000 nM after 48 hrs by Western blot analysis; type: cell-based
# How it was run: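 HEK293 cells grown in high-glucose DMEM with 10% FBS were treated in triplicate at 200 or 1000 nM for 48 h. Nuclear and cytosolic Nrf2, HO-1 and cytoplasmic NQO1 were measured by western blot with specific antibodies, with TBP and β-actin among the probed proteins. The nuclear/cytosolic Nrf2 ratio was derived from these blots. Three independent experiments, mean ± SD.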
# [6] = system: Mus musculus; test: Toxicity in db/db mouse assessed as increase in body weight at 0.65 mg/kg, ip administered thrice per week for 12 consecutive weeks measured every other day (reference value: 15%); type: organism-based; conditions: in vivo
# How it was run: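 Male db/db mice (8 weeks old, specific pathogen-free, normal chow and filtered water ad libitum) were randomized and dosed i.p. three times weekly for 12 consecutive weeks; vehicle was 5% Tween-80 in 0.9% saline. Body weight and food and water consumption were recorded every other day.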
# [7] = system: Mus musculus; test: Cardioprotective activity in C57BL/6 db/db mouse assessed as reduction in apoptotic cardiomyocyte levels at 0.65 mg/kg, ip administered for 12 weeks by TUNNEL assay; type: functional, organism-based
# How it was run: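 db/db mice, 8 weeks old, with C57BL/6 controls; ip vehicle or drug for 12 weeks, n = 6 per group. Heart sections (5 μm) from paraformaldehyde-fixed, paraffin-embedded tissue analysed by TUNEL; percentage of apoptotic cardiomyocytes from three sections per mouse; mean ± SD from two separate experiments.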
# [8] = system: Mus musculus; test: Renoprotective activity in db/db mouse assessed as reduction in loss of foot processes at 0.65 mg/kg, ip administered trice per week for 12 consecutive weeks measured at 11 weeks post dose by TEM microscopic analysis; type: functional, organism-based; how it was run: as §1
# [9] = Drug level in Sprague-Dawley rat heart at 20 mg/kg, ip measured at 90 mins by LC-MS/MS analysis; type: ADME, organism-based; conditions: read-out: Drug uptake
# How it was run: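 Rats given a single ip injection, 20 mg/kg (0.04 mmol) of CDDO-Me or 30 mg/kg (0.04 mmol) of the prodrug; heart, kidney and liver collected over time; parent compound and liberated CDDO-Me measured by LC-MS/MS.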
# Kelch-like ECH-associated protein 1 (Homo sapiens), sequence (Q14145 whole entry): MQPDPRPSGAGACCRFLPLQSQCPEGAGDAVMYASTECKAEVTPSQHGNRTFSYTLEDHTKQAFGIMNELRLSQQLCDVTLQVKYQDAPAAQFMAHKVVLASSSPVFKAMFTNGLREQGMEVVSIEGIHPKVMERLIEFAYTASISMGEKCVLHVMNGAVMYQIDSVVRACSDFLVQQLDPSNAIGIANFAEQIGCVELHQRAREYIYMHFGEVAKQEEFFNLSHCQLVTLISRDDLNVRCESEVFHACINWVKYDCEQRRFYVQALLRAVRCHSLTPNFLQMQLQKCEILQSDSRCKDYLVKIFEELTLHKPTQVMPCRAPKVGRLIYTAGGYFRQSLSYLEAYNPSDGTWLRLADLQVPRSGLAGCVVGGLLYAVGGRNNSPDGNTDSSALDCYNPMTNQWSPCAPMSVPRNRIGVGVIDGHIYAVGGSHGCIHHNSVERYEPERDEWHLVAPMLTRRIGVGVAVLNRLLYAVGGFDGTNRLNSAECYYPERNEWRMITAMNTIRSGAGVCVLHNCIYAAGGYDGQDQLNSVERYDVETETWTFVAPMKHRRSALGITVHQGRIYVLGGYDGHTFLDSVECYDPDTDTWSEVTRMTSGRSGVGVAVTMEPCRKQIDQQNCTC
Compound,Activity [1],Activity [2],Activity [3],Activity [4],inhibition [5],Activity [6] [%],Activity [7],Activity [8],concentration at 1.5 h [9] [ng/g]
COC(=O)[C@@H](N)CCC(=O)Nc1ccc(COC2=C(C#N)[C@H](O)[C@]3(C)C4=CC(=O)[C@@H]5[C@@H]6CC(C)(C)CC[C@]6(C(=O)OC)CC[C@@]5(C)[C@]4(C)CC[C@H]3C2(C)C)cc1,Active,Active,Active,,,,,,
COC(=O)[C@]12CCC(C)(C)C[C@H]1[C@H]1C(=O)C=C3[C@@]4(C)C=C(C#N)C(=O)C(C)(C)[C@@H]4CC[C@@]3(C)[C@]1(C)CC2 [BARDOXOLONE METHYL],,,,Active,Active,11.3,inactive,Active,1580
